# High-throughput results as filed in PubChem.
# Shown is part of a subset that was picked to be rich in hits.
# CHOP inhibitor – inhibitors of CHOP promoter induction, primary screen, cell-based, unfolded protein response, luciferase reporter; 220,000 tested, 3.8% active; CHO-K1 CHOP-promoter luciferase, tunicamycin-induced, 15-18 h; inhibition, % at 10 µM; AID 2732, 2010;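 active means compounds that reduced the stress-induced luciferase reporter signal by more than about 70% of percent inhibition, limit read from the data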;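 further: 0% = tunicamycin plus vehicle and 100% = wells without tunicamycin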
# UPR XBP1 act – activators of adaptive XBP1 UPR arm, primary screen, cell-based, CHO-XBP1 luciferase reporter, luminescence, uHTS; activation, % at 20 µM; 330,000 tested, 0.33% active; AID 463104, 2010; IRE1-XBP1 UPR activation; percent of tunicamycin response, DMSO as zero;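 active means versus positive control, 20 µM dose yields 30% or more activation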;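 further: 100% = tunicamycin at 10 µg/mL and 0% = DMSO only wells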
#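 incubation = overnight seeding at 37 °C, 6 h compound treatment at 37 °C | assay system = CHO-XBP1 cells stably carrying IRE1-XBP1-driven luciferase reporter | input = 1000 cells per well | detection = luciferase luminescence | dosing = single point, 20 µM final compound, 1% DMSO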
# Bfl-1 A1 inh – caspase 3/7 activation in MEF A1-2A-BIM cells, primary screen, A1 inhibitor project, cell-based, luminescence, HTS; Caspase-Glo 3/7 luminescence, 3 h; percent of clofoctol response, vehicle zero; caspase activation, % (concentration not given with the values); 330,000 tested, 0.066% active; AID 2462, 2010;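 active means over half of replicate activation scores above 10%, or exactly half above 10 with the replicate mean above 10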
# UPR CHOP act – activators of apoptotic CHOP UPR arm, primary screen, cell-based, CHO-CHOP luciferase reporter, luminescence, uHTS; 330,000 tested, 0.34% active; UPR activation; percent of tunicamycin response over DMSO baseline; activation, % at 10 µM; AID 449763, 2010;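 active means at 10 µM dose, activation of 40% or more, normalized to positive control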;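 further: 100% = tunicamycin at 10 µg/mL and 0% = DMSO alone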
#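 Material: CHO-CHOP cells, stable luciferase reporter of PERK-eIF2a-CHOP signalling; quantity: 500 reporter cells seeded per well; buffer or medium: F12 medium containing 10% fetal bovine serum; compound: one dose, 10 µM in 0.5% DMSO; incubation: 6 h compound treatment, 37 °C; measured by: Steady-Glo luciferase luminescence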
# An asterisk follows results filed as active; ? = inconclusive; / = not tested or not shown.
SMILES,CHOP inhibitor,UPR XBP1 act,Bfl-1 A1 inh,UPR CHOP act
CC(=O)N1CCc2cc(S(=O)(=O)NCCC(=O)N3CCN(Cc4ccccc4)CC3)ccc21,12.0,-2.1,1.2,-2.9
Cc1cn([C@H]2C[C@H](O)[C@@H](CCC(=O)NCCc3c[nH]c4ccccc34)O2)c(=O)[nH]c1=O,/,2.6,/,1.9
CCOC(=O)C1CCN(C(=O)CSCc2nc(-c3ccc(OCC)cc3)oc2C)CC1,76.7*,5.4,-0.4,0.0
Cc1ccc2nc(-c3ccc(N)cc3)sc2c1,78.1*,-5.4,-7.5,-6.2
Cn1c(=O)cc(N2CCc3ccccc32)[nH]c1=O,-31.8,0.0,0.3,-1.9
Cc1ccc(S(=O)(=O)NCCC(=O)N2CCN(Cc3ccccc3)CC2)cc1,82.4*,1.7,0.1,-3.0
O=C(CSc1cccc(C(F)(F)F)c1)NC(=O)NCc1ccco1,82.2*,-2.4,0.2,-0.3
O=C(CSCc1ccccc1)NC1CCSC1=O (stereo not drawn),19.0,1.2,2.5,1.4
COC(=O)c1sccc1NC(=O)c1ccc(OC)c(OC)c1,23.0,-2.2,-1.9,0.1
NS(=O)(=O)c1ccc(N=Nc2ccc(=O)[nH]c2O)cc1,12.2,/,1.2,/
O=C(NC12CC3CC(CC(C3)C1)C2)C12CC3CC(C1)CC(n1cnc(Cl)n1)(C3)C2,37.9,-1.2,-0.5,-3.5
O=C(Cc1ccccc1)Nc1ccccc1Sc1ccccc1,15.5,-2.0,-0.1,0.9
CC(C)(C)c1ccc(C(=O)Nc2ccc(C(=O)N3CCCC3)cc2)cc1,/,-3.1,-0.6,-0.6
O=C(Nc1nnc(-c2ccc(F)cc2)o1)c1cccc([N+](=O)[O-])c1,13.7,3.5,-2.2,4.8
COc1ccc(-c2nnn(CC(=O)NC3CCCc4ccccc43)n2)cc1OC (stereo not drawn),/,0.9,0.1,0.9
Cc1ccn2c(C(=O)CSc3ccccc3Cl)c(C)nc2c1,72.7*,4.0,-0.6,4.0
CC(C)(C)c1ccc(OCC(=O)NCc2ccco2)c(Br)c1,81.1*,4.8,0.6,2.4
Cc1ccc(-c2cc(C(F)F)nc(NCc3cccnc3)n2)cc1,75.7*,-0.8,-0.7,3.0
COC(=O)[C@H](CC(C)C)NC(=O)Cn1cnc2c(OCc3ccccc3)ncnc21,/,-1.9,/,1.2
O=C(Cn1ncc(Cl)c(Cl)c1=O)N1CCOCC1,-35.5,1.2,1.8,1.5
CSc1ccccc1NC(=O)c1cc(CC(C)C)on1,75.2*,0.0,/,4.8
CCOc1ccc(/C=C2\SC(=S)N(CC(=O)NCCCN3CCOCC3)C2=O)cc1,/,7.5,0.4,3.5
COc1ccccc1-c1c(C)nn2c(N3CCN(Cc4ccccc4)CC3)cc(C)nc12,92.5*,-2.4,0.7,0.5
O=C(NC12CC3CC(CC(C3)C1)C2)C1CC(=O)N(c2ccc(Br)cc2)C1 (stereo not drawn),70.5*,-1.5,0.4,0.6
CCN(CC)S(=O)(=O)c1cccc(C(=O)N/N=C/c2ccc(O)c(O)c2O)c1,57.5,/,1.1,/
SMILES,CHOP inhibitor,UPR XBP1 act,Bfl-1 A1 inh,UPR CHOP act
CCCN(CCC)S(=O)(=O)c1ccc(C(=O)Nc2nnc(-c3cccc(OC)c3)o2)cc1,92.1*,4.0,-0.4,5.3
COc1cc(NC(=O)c2ccco2)c(OC)cc1NC(=O)CCC(=O)Nc1cc(C)cc(C)c1,75.6*,-0.4,-0.3,-1.0
S=C(NCCC1=CCCCC1)Nc1ccc(Cl)cc1,81.2*,-0.8,-1.3,4.5
CCOc1ccc(CNC2CCCCCCC2)cc1OC,/,-2.5,12.3*,-0.7
Cc1ccc(N2CCN(C(=O)Nc3cccc([N+](=O)[O-])c3)CC2C)cc1 (stereo not drawn),24.7,-2.2,0.6,0.1
CC(Nc1cccc2ccccc12)C(=O)N/N=C/c1ccc([N+](=O)[O-])cc1 (stereo not drawn),81.7*,-2.4,0.4,0.6
O=[N+]([O-])c1c(Nc2ccccn2)cc(Cl)c2nonc12,108.0*,-10.9,-2.2,-10.5
CCCCCc1nc2sc3c(c2c(=O)n1NC(=O)c1ccc([N+](=O)[O-])cc1)CC(C)(C)OC3,76.4*,-1.3,?,0.9
Cc1cc(NC(=O)CCl)n(-c2nc3ccccc3s2)n1,77.1*,3.4,1.9,10.9
O=C(Cn1cc(CCO)nn1)N1CCNCC1,0.8,-2.4,-0.2,1.9
CCOC(=O)C1=C(C)N=c2s/c(=C\c3ccc(C(=O)O)cc3)c(=O)n2C1c1ccc(F)cc1 (stereo not drawn),/,7.5,0.2,0.0
COc1ccc(CN2CC(C(=O)NCCC3=CCCCC3)CC2=O)cc1 (stereo not drawn),-2.8,-1.0,0.1,-0.6
CSc1nc(C)cc(SCC(=O)Nc2ccccc2)n1,5.8,-2.4,0.3,-2.1
